Measurements taken from ChEMBL document CHEMBL1157541, “Identification and characterization of 4-chloro-N-(2-{[5-trifluoromethyl)-2-pyridyl]sulfonyl}ethyl)benzamide (GSK3787), a selective and irreversible peroxisome proliferator-activated receptor delta (PPARdelta) antagonist” (J Med Chem, 2010).
The source made the active and inactive calls. No cut-off for these calls is given here.

How the values were obtained:
[1] = molecular target: T1, Peroxisome proliferator-activated receptor alpha (Homo sapiens, UniProt Q07869); assay: Displacement of [3H]GW2433 from human PPARalpha receptor by ligand displacement assay
T1 sequence (Q07869 whole entry): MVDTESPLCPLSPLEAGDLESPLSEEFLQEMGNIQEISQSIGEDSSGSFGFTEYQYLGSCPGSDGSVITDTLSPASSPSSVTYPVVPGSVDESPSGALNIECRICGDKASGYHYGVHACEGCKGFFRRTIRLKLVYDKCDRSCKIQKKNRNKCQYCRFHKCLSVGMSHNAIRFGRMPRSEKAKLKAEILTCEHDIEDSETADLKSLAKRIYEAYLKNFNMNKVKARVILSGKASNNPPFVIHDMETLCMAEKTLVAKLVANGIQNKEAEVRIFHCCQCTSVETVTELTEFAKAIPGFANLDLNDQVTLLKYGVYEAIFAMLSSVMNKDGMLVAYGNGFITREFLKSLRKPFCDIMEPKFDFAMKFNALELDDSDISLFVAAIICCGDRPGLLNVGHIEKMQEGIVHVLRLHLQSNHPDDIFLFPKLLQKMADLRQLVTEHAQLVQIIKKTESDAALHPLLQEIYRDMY

[2] = molecular target: T2, Peroxisome proliferator-activated receptor gamma (Homo sapiens, UniProt P37231); assay: Inhibition of human PPARgamma receptor by ligand displacement assay
T2 sequence (P37231 whole entry): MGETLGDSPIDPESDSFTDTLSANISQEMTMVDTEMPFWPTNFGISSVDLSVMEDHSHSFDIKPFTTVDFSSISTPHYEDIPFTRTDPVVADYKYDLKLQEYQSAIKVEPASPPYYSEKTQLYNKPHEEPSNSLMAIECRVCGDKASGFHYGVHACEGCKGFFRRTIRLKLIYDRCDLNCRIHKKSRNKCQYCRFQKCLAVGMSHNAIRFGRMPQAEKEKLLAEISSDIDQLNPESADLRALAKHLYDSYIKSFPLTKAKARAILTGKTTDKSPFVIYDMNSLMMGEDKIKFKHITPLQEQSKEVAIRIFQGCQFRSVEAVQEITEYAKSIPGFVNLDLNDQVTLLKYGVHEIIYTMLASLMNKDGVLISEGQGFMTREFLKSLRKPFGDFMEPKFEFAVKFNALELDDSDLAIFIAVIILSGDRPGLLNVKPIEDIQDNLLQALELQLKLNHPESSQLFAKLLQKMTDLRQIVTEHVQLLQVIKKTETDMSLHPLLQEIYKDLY

[3] = molecular target: T3, Peroxisome proliferator-activated receptor delta (Homo sapiens, UniProt Q03181); assay: Inhibition of human PPARdelta receptor by ligand displacement assay
T3 sequence (Q03181 whole entry): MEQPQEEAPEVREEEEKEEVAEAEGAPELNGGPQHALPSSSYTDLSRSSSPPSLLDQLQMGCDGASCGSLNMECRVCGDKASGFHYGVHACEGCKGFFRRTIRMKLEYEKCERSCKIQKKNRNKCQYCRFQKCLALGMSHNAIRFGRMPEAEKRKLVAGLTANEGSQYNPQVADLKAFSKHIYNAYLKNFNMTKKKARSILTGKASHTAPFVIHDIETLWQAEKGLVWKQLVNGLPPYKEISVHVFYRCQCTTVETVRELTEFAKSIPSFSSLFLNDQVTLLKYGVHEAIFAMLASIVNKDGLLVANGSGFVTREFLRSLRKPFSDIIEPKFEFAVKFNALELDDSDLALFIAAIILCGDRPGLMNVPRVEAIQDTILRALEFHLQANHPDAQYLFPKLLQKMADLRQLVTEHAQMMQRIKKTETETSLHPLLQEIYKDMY

[4] = molecular target: T3, Peroxisome proliferator-activated receptor delta
[5] = species on record: Homo sapiens; assay: Inhibition of against 2-(4-((2-(3-fluoro-4-(trifluoromethyl)phenyl)-4-methylthiazol-5-yl)methylthio)-2-methylphenoxy)acetic acid-induced CPT1a gene expression in human skeletal muscle cell at 10 to 10000 nM; type: functional
Method in brief: (§1)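 Human skeletal muscle cells were stimulated with PPARδ agonist to induce transcription of the target genes CPT1a and PDK4. Compound was co-tested at various doses, and antagonism of the agonist-stimulated expression was read out.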

[6] = species on record: Homo sapiens; assay: Inhibition of against 2-(4-((2-(3-fluoro-4-(trifluoromethyl)phenyl)-4-methylthiazol-5-yl)methylthio)-2-methylphenoxy)acetic acid-induced PDK4 gene expression in human skeletal muscle cell at 10 to 10000 nM; type: functional; method in brief: as §1
[7] = species on record: Homo sapiens; assay: Inhibition of CPT1a gene expression in human skeletal muscle cell at 10 to 10000 nM; type: functional
Method in brief: (§2)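 Human skeletal muscle cells were treated with compound at various doses without added agonist. Basal CPT1a and PDK4 transcript expression was assessed.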

[8] = species on record: Homo sapiens; assay: Inhibition of PDK4 gene expression in human skeletal muscle cell at 10 to 10000 nM; type: functional; method in brief: as §2
[9] = tested on: SW480; assay: Antiproliferative against human SW480 cells at 10 uM; type: functional, cell-based
Method in brief: (§3)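 Colorectal lines (SW480, HCT116, DLD1, RKO) and non-colorectal lines (A549, HEK293) were incubated with compound for 3 days at concentrations up to 10 μM. Proliferation was compared with DMSO vehicle. Staurosporine and actinomycin D served as positive controls.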

[10] = tested on: HCT-116; assay: Antiproliferative against human HCT116 cells at 10 uM; type: functional, cell-based; method in brief: as §3
[11] = tested on: DLD-1; assay: Antiproliferative against human DLD1 cells at 10 uM; type: functional, cell-based; method in brief: as §3
[12] = tested on: RKO; assay: Antiproliferative against human RKO cells at 10 uM; type: functional, cell-based; method in brief: as §3
[13] = tested on: A549; assay: Antiproliferative against human A549 cells at 10 uM; type: functional, cell-based; method in brief: as §3
[14] = tested on: HEK293; assay: Antiproliferative against human HEK293 cells at 10 uM; type: functional, cell-based; method in brief: as §3
[15] = Clearance in C57BL/6 mouse at 0.5 mg/kg, iv; type: ADME, organism-based; parameters: dose 0.5 mg/kg, route intravenous; conditions: in vivo
Method in brief: (§4)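 Male C57BL/6 mice were dosed intravenously at 0.5 mg/kg and orally at 10 mg/kg. Clearance and Vss were taken from the iv arm. Cmax, AUCinf, half-life and oral bioavailability were taken from the oral arm. Values are given as mean ± deviation.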

[16] = Volume of distribution at steady state in C57BL/6 mouse at 0.5 mg/kg, iv; type: ADME, organism-based; parameters: dose 0.5 mg/kg, route intravenous; conditions: in vivo, read-out: Vdss; method in brief: as §4
[17] = Cmax in C57BL/6 mouse at 10 mg/kg, po; type: ADME, organism-based; parameters: dose 10 mg/kg, route oral; conditions: in vivo; method in brief: as §4
[18] = AUC (0 to infinity) in C57BL/6 mouse at 10 mg/kg, po; type: ADME, organism-based; parameters: dose 10 mg/kg, route oral, time infinity; conditions: plasma; method in brief: as §4
[19] = Half life in C57BL/6 mouse at 10 mg/kg, po; type: ADME, organism-based; parameters: dose 10 mg/kg, route oral; conditions: in vivo; method in brief: as §4
[20] = Oral bioavailability in C57BL/6 mouse at 10 mg/kg; type: ADME, organism-based; conditions: in vivo; method in brief: as §4

SMILES | IC50 [1] [nM] | IC50 [2] [nM] | IC50 [3] [nM] | IC50 [4] [nM] | also measured
O=C(NCCCS(=O)(=O)c1ccc(C(F)(F)F)cn1)c1ccc(OC(F)(F)F)cc1 | > 10000 | > 10000 | 1260 |  | 
O=C(NCCS(=O)(=O)c1ccc(C(F)(F)F)cn1)c1ccc(C2CCCCC2)cc1 | > 10000 | > 10000 | 1000 |  | 
CC(C)Cc1ccc(C(=O)NCCS(=O)(=O)c2ccc(C(F)(F)F)cn2)cc1 | > 10000 | > 10000 | 316 | 200 | 
O=C(NCCCS(=O)(=O)c1ccc(C(F)(F)F)cn1)c1ccc(Cl)cc1 | > 10000 | > 10000 | > 10000 |  | 
Cc1cc(C(=O)NCCS(=O)(=O)c2ccc(C(F)(F)F)cn2)ccc1Cl | > 10000 | > 10000 | 126 | 251 | 
O=C(NCCS(=O)(=O)c1ccc(C(F)(F)F)cn1)c1ccc(Cl)cc1Cl | > 10000 | > 10000 | 158 | 200 | 
COC(=O)c1sccc1S(=O)(=O)Nc1ccc(Nc2ccccc2)cc1OC | > 10000 | > 10000 |  |  | 
O=C(NCCS(=O)(=O)c1ccc(C(F)(F)F)cn1)c1ccc(Cl)cc1 | > 10000 | > 10000 | 200 | 126 | Activity [5]: Active; Activity [6]: Active; Activity [7]: Active; Activity [8]: inactive; Activity [9]: inactive; Activity [10]: inactive; Activity [11]: inactive; Activity [12]: inactive; Activity [13]: inactive; Activity [14]: inactive; clearance [15]: 39 mL/min/kg; Vd [16]: 1.7 L/kg; Cmax [17]: 881 ng/mL; AUC(0-inf) [18]: 3340 ng·h/mL; half-life [19]: 2.7 h; bioavailability [20]: 77%
O=C(NCCS(=O)(=O)c1ccc(C(F)(F)F)cn1)c1ccc(Cl)c(Br)c1 | > 10000 | > 10000 | 126 | 251 | 
O=C(NCCS(=O)(=O)c1ccc(C(F)(F)F)cn1)c1ccc(Br)cc1F | > 10000 | > 10000 | 50.1 | 79.4 | 
O=C(NCCS(=O)(=O)c1ccccn1)c1ccc(Cl)cc1 | > 10000 | > 10000 | > 10000 |  | 
O=C(NCCS(=O)(=O)c1ccc(C(F)(F)F)cn1)c1ccc(-c2ccccc2)cc1 |  | > 10000 | 200 | 251 | 
O=C(NCCS(=O)(=O)c1ccc(C(F)(F)F)cn1)c1ccc(OC(F)(F)F)cc1 | > 10000 | > 10000 | 100 |  | 
Cc1ccc(S(=O)(=O)CCNC(=O)c2ccc(Cl)cc2)nc1 | > 10000 | > 10000 | > 10000 |  | 
